As usually defined, the AC50 is the concentration giving half of the maximal activity seen.

Activity calls are given as the source filed them.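 How the source made its calls: active means compounds reducing DiI-HDL uptake fluorescence after washout, with fitted AC50 at most twice the top tested dose; inconclusive means flat partial inhibition of 30 to 70% or a poor fit; inactive means the rest.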

Consider three compounds from PubChem BioAssay AID602154 (Broad Institute, 2011).

Scavenger receptor class B member 1 (Mus musculus), sequence (Q61009 whole entry, looked up): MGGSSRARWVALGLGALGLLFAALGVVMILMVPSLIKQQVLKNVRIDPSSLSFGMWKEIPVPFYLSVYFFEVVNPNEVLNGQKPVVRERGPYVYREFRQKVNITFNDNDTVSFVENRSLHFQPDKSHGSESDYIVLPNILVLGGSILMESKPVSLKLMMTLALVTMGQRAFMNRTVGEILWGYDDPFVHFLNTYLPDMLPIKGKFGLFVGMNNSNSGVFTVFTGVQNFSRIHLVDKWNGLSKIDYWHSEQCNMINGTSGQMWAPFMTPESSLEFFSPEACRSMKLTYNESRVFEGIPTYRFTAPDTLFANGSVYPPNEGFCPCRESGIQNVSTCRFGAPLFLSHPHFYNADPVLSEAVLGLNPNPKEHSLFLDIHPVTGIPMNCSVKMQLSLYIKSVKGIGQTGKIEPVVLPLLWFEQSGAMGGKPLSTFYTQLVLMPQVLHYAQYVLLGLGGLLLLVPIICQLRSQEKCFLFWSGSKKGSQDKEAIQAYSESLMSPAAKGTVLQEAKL

This test addresses Scavenger receptor class B member 1 (Mus musculus) (UniProt Q61009). The experiment in a line: DiI-HDL uptake after washout and recovery – ldlA[mSR-BI] CHO cells, fluorescence, mechanism study for SR-BI HDL uptake inhibitor project, late-stage follow-up (AID 602154). A digest of the protocol:
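Material: ldlA[mSR-BI] CHO cells, LDL-receptor-deficient, overexpressing mouse SR-BI. Technique: bottom-read DiI fluorescence, excitation 550 nm, emission 595 nm. Times: 2 h compound, 4 h washout, 3 h DiI-HDL. Buffer or medium: BSA (fatty acid-free) and HEPES uptake buffer.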
Turning to `COCC(=O)N1CCc2cc(-c3csc(NC(=O)c4cc(OC)cc(OC)c4)n3)ccc21`, the AC50 was 860 nM.
In the case of `CCCCCCC1CCC/C1=N\NC(N)=S` (stereo not drawn) it was 0.598 nM.
As to `C[C@H](C(=O)NC1CCCC1)N(C(=O)Cn1nnc(-c2ccc3c(c2)OCO3)n1)C1CCCCC1`, the AC50 was > 70000 nM (inactive).
